From article PMC9079187 (ACS nano, 2021)
pKd: −log10 of the molar value. Like-named read-outs stand apart in the source and are kept apart here.

What was measured:
[1] = system: hippocampus of middle aged humans; settings: middle aged humans of around 40 years of age; contrast agent; cited from earlier work
[2] = biological target: C1C2-NP (C1C2 peptide conjugated to PEG diacid coated Gd nanoparticles, AF647 labeled); assay: MST
Dynamic light scattering = assay type: physicochemical; settings: DLS, Malvern Zetasizer Nano; DPBS pH 7.4, 0.05 mM, filtered 0.22 μm
[3] = Zeta potential measurement; assay type: physicochemical; settings: Malvern Zetasizer Nano; with NPs
human claudin-4 = biological target: T1, human claudin-4 (Homo sapiens, UniProt O14493); assay: Microscale thermophoresis; assay type: binding; settings: MST; buffer with 0.1% n-Undecyl-β-D-Maltopyranoside; 23°C; C1C2-NP fixed at 70 nM, claudin-4 0.8-28000 nM
T1 sequence (O14493 1-209): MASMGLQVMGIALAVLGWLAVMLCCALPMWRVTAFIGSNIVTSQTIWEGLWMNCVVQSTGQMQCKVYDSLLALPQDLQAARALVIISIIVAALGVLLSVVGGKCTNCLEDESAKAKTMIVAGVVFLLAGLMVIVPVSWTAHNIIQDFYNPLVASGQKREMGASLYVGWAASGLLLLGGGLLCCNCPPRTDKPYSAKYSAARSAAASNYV
Outline: (§1)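 Microscale thermophoresis on a Monolith instrument. AF647-labelled test NP was held at 70 nM against titrated human claudin-3 (0.4–14000 nM), claudin-4 (0.8–28000 nM) or claudin-9 (0.6–20000 nM). Buffer was 10 mM Tris-HCl pH 8.0, 100 mM NaCl, 4% glycerol and 0.1% n-undecyl-β-D-maltopyranoside. As a non-specific control, detergent was titrated 10 mM–0.7 μM against 1 μM AF647-labelled control NP.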

[4] = biological target: T2, human claudin-1 expressed in bEnd.3 cells (Homo sapiens, UniProt O95832); assay type: cell-based; settings: plasmid transfection; NP incubation 4 hrs; fluorescence
T2 sequence (O95832 1-211): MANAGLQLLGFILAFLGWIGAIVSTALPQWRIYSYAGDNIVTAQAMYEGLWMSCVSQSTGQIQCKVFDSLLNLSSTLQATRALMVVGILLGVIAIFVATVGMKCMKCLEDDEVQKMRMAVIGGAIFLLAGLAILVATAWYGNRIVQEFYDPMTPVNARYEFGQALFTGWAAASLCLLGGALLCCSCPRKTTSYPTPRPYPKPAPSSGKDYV
Outline: (§2)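 bEnd.3 mouse brain endothelial cells were grown in DMEM. For mouse claudin-1, cells were treated with ethanol (50 mM) to induce expression. For human claudin-1, cells were transfected with a pCMV plasmid encoding it. Cells were then incubated with AF-647-labelled targeted NPs for 4 hrs and imaged by fluorescence. Claudin-1 induction was checked by western blot relative to β-actin.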

[5] = biological target: T3, claudin-1 on brain endothelial cells (Mus musculus, UniProt O88551); assay type: in vivo; settings: corpus callosum and hippocampus, confocal, ~2 hrs post-injection
T3 sequence (O88551 1-211): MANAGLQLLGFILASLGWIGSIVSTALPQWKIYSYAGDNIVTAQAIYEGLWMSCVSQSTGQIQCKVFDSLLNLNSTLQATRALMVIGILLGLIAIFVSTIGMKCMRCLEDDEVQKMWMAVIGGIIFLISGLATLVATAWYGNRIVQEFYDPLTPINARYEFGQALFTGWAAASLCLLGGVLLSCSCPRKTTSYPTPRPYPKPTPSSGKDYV
Outline: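 Male and female C57BL/6J mice, 2 and 12 months old, received 100 μL of 0.5 mM test NP by tail vein, then a 100 μL PBS flush. About 2 h after injection they were perfused with 4% PFA and brains fixed 24 h. Sections were blocked 1 h at RT, stained overnight at 4 °C with rat anti-CD31 (1:250) and rabbit anti-claudin-1 (1:100), then AF488/AF555 secondaries (1:250, 2 h, RT) and DAPI. Confocal imaging used a 40x objective; colocalization was quantified with JACoP on ≥3 random fields per region per mouse.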

[6] = biological target: T4, mouse claudin-1 in bEnd.3 cells (Mus musculus, UniProt O88551); assay: In vitro fluorescence imaging of NP binding to bEnd.3 cells; assay type: cell-based
T4 sequence (O88551 1-211): T3 sequence (O88551 1-211)
Outline: as §2

[7] = Biodistribution in peripheral organs by ICP-MS; assay type: in vivo, mouse; settings: ICP-MS of Gd
Outline: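 Male and female C57BL/6J mice, three aged 2 months and three aged 12 months, received 100 μL of 0.5 mM control or targeted Gd-oxide NPs. Transcardial perfusion with ice-cold DPBS followed at 1 hr. Heart, lung, liver, kidneys, spleen, colon and intestine were weighed and digested in HNO3 at 100 °C for 120 minutes. Samples were filtered, diluted and measured for Gd by ICP-MS.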

human claudin-9 = biological target: T5, human claudin-9 (Homo sapiens, UniProt O95484); assay: Microscale thermophoresis; assay type: binding; settings: MST; buffer with 0.1% n-Undecyl-β-D-Maltopyranoside; 23°C; C1C2-NP fixed at 70 nM, claudin-9 0.6-20000 nM
T5 sequence (O95484 1-217): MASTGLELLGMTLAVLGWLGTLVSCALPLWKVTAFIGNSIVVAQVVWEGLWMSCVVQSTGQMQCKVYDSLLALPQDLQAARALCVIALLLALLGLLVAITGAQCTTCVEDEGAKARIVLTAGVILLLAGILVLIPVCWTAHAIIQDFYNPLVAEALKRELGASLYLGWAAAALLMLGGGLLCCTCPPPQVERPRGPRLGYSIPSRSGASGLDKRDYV
Outline: as §1

human claudin-3 = biological target: T6, human claudin-3 (Homo sapiens, UniProt O15551); assay: Microscale thermophoresis; assay type: binding; settings: MST; claudin-3 0.4-14000 nM; C1C2-NP fixed at 70 nM; buffer with 0.1% n-Undecyl-β-D-Maltopyranoside; 23°C
T6 sequence (O15551 1-220): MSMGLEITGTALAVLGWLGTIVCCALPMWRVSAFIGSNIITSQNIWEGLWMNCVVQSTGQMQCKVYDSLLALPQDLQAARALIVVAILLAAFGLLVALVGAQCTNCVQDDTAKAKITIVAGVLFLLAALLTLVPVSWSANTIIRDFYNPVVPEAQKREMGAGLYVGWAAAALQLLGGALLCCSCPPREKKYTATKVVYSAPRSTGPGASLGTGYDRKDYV
Outline: as §1

## CNC[C@H](O)[C@@H](O)[C@H](O)[C@H](O)CO.CNC[C@H](O)[C@@H](O)[C@H](O)[C@H](O)CO.O=C([O-])CN(CCN(CC(=O)[O-])CC(=O)O)CCN(CC(=O)O)C(COCc1ccccc1)C(=O)[O-].[Gd+3] (centres unmarked) [MultiHance]
[1]
  K^trans, hippocampus: ~ 0.001 min^−1

## recombinant human claudin-1 (from UniProt O95832 1-211) (natural protein)
[2]
  pKd: 4.68

## QEFYDPLTPINARYE [Cldn146-NP]
Dynamic light scattering
  Hydrodynamic size: 13.94±0.08 nm
[3]
  Zeta Potential: 1.62±0.13 mV

## SSVSQSTGQIQSKVDSLLNLNSTQATR [C1C2-NP]
Human claudin-4
  binding to human claudin-4 (in words): quite weak
[4]
  NP binding to bEnd.3 cells transfected to express human claudin-1: High NP binding
Dynamic light scattering
  Hydrodynamic size: 14.5±0.13 nm
[5]; 2-month-old mice
  colocalization of claudin-1, CD31 and nanoparticles in brain: not observed
[5]; 12-month-old mice
  colocalization of claudin-1, CD31 and nanoparticles in brain: colocalization
[6]; ethanol (50mM) induced claudin-1, NP incubation 4 hrs
  NP binding to ethanol-exposed bEnd.3 cells: much higher binding
[6]; normal culture, low claudin-1 expression, AF-647 modified NPs
  NP binding to control bEnd.3 cells: no binding
[7]; 1 hr post-injection of 100 μL of 0.5 mM NPs, versus control NPs
  accumulation in the kidney: increased
[7]; 1 hr post-injection, three mice per age
  accumulation in kidneys, 12-month-old compared to 2-month-old mice: higher
Human claudin-9
  binding to human claudin-9 (in words): quite weak
Human claudin-3
  binding to human claudin-3 (in words): does not show any binding
[3]
  Zeta Potential: 7.81±0.38 mV

## SCVSQSTGQIQCKVFDSLLNLNSTLQAT [Cldn53-NP]
Dynamic light scattering
  Hydrodynamic size: 13.8±0.11 nm
[3]
  Zeta Potential: 2.24±0.18 mV

## GSQIYMICNQFYTPGGTG [Ocldn207-NP]
Dynamic light scattering
  Hydrodynamic size: 14.23±0.11 nm
[3]
  Zeta Potential: 3.65±0.19 mV
